Measurements: ChEMBL document CHEMBL2380254, “Optimization of tocotrienols as antiproliferative and antimigratory leads” (Eur J Med Chem, 2013)
Calls of active or inactive are those of the source. The calls are words filed in the database; no cut-off is given here.

Experiments:
[1] = system: OVCAR-8; assay: Growth inhibition of human OVCAR8 cells after 48 hrs by sulforhodamine B assay; format: functional; details: OVCAR-8, 48 h
In short: (§1)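 NCI-60 panel cells grown in RPMI 1640 with 5% FBS and 2 mM L-glutamine, seeded at 5000–40,000 cells/well and preincubated 24 h. Five 10-fold dilutions (0.001–100 µM) from DMSO stocks were added for 48 h at 37 °C. Adherent cells were fixed with cold TCA (10% final) for 60 min at 4 °C, stained with 0.4% SRB, and read at 515 nm. GI50 was set where 100×(T−T0)/(C−T0)=50.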

[2] = system: SK-MEL-28; assay: Growth inhibition of human SK-MEL-28 cells after 48 hrs by sulforhodamine B assay; format: functional; details: SK-MEL-28, 48 h; in short: as §1
[3] = system: SW-620; assay: Growth inhibition of human SW620 cells after 48 hrs by sulforhodamine B assay; format: functional; details: SW-620, 48 h
In short: (§2)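 NCI-60 five-dose screen. Cells were grown in RPMI 1640 with 5% FBS and 2 mM L-glutamine, plated at 5000–40,000 cells/well and incubated 24 h before dosing, with T0 plates TCA-fixed. DMSO stocks were diluted to doses of […] and exposed 48 h at 37 °C, 5% CO2. Cells were fixed with cold TCA (final 10%, 60 min, 4 °C), stained with 0.4% SRB in 1% acetic acid for 10 min, solubilized in 10 mM trizma base and read at 515 nm. GI50 is where 100×(T−T0)/(C−T0)=50.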

[4] = system: SF-539; assay: Growth inhibition of human SF539 cells after 48 hrs by sulforhodamine B assay; format: functional; details: SF-539, 48 h; in short: as §1
[5] = system: MDA-MB-231; assay: Antiproliferative activity against human MDA-MB-231 cells by MTT assay; format: functional, cell-based
In short: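 Cells plated at 8 × 10^3/well (MDA-MB-231) or 10^4/well (MCF7) in 96-well plates. Compounds fed in media with 5% FBS (MDA-MB-231) or 1% FBS (MCF7). MTT read-out of viable cells.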

[6] = system: CAKI-1; assay: Growth inhibition of human CAKI-1 cells assessed as cell growth at 10 uM after 48 hrs by sulforhodamine B assay; format: functional; details: CAKI-1, 48 h, read-out: Activity
In short: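 NCI-60 single-dose screen at 10 µM: cells in RPMI 1640 with 5% FBS, preincubated 24 h, then exposed 48 h at 37 °C. TCA fixation (16% final for suspension cells), SRB staining, absorbance 515 nm. Percent growth relative to time-zero and untreated control plates; negative values indicate cell kill.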

[7] = system: MCF-10A; assay: Antiproliferative activity against human MCF10A cells by MTT assay; format: cell-based
In short: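 MCF10A kept in DMEM/F12 with 5% horse serum, hydrocortisone, cholera toxin, insulin and EGF, plated at 10 × 10^4 cells/well. Compounds from DMSO stock (final DMSO <0.1%, equal across groups) fed in serum-free media. Viable cell number by MTT; IC50 by non-linear regression.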

[8] = system: SNB-75; assay: Growth inhibition of human SNB75 cells after 48 hrs by sulforhodamine B assay; format: functional; details: SNB-75, 48 h; in short: as §2
[9] = system: MCF-10A; assay: Selectivity index, ratio of IC50 for human MCF10A cells to ratio of IC50 for mouse +SA cells; format: functional
In short: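 Index is the IC50 in MCF10A divided by the IC50 in +SA. +SA cells were kept in serum-free DMEM/F12 defined medium and given BSA-conjugated compounds at 0–40 µM (DMSO <0.1%). MCF10A cells were plated at 10×10^4 cells/well and fed compounds in serum-free medium.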

[10] = system: MCF7; assay: Growth inhibition of human MCF7 cells after 48 hrs by sulforhodamine B assay; format: functional; details: MCF7, 48 h; in short: as §1
[11] = system: +SA cell; assay: Antitumor activity against mouse +SA cells allografted in BALB/c mouse assessed as reduction in tumor volume at 0.5 mg, iv administered on day 40 post challenge for 14 days; format: functional, organism-based
In short: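 Female BALB/c mice, 3–4 months old, given 1 × 10^6 +SA cells into the #4 mammary fat pad under ketamine/xylazine. About 40 days later, once tumors were palpable, 0.5 mg in 0.1 mL propylene glycol/DMSO (1:1) by daily tail-vein injection for 14 days; vehicle controls. Caliper volume L×W²/2 and body weight recorded every other day. 14–15 mice/group; ANOVA with Duncan's test.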

[12] = system: MDA-MB-231; assay: Antimigratory activity against human MDA-MB-231 cells after 24 hrs by wound-healing assay; format: functional, cell-based; details: MDA-MB-231, 24 h
In short: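 MDA-MB-231 in RPMI 1640 with 10% FBS grown to >95% confluent monolayer, scratched with a pipette tip and washed. Then 24 h exposure in 0.5% serum at five non-toxic concentrations in DMSO, triplicate, DMSO as negative control. Diff Quick fixed and stained; migrated cells counted in ≥3 random 40× fields. IC50 = concentration inhibiting migration of 50% of cells.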

[13] = system: Mus musculus; assay: Toxicity in BALB/c mouse allografted with mouse +SA cells assessed as body weight change at 0.5 mg, iv administered on day 40 post challenge for 14 days; format: organism-based, +SA cell; details: in vivo, 336 h
In short: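 Female BALB/c mice, 3–4 months old, received 1×10^6 +SA cells in 0.1 mL medium into the #4 mammary fat pad. About 40 days later, once tumors were palpable, daily tail-vein injections began for 14 days: 0.5 mg in 0.1 mL propylene glycol/DMSO (1:1), with vehicle controls. Body weight was recorded every other day, with 14–15 mice per group. Analysis used ANOVA with Duncan's test.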

[14] = system: SK-MEL-5; assay: Growth inhibition of human SK-MEL-5 cells after 48 hrs by sulforhodamine B assay; format: functional; details: SK-MEL-5, 48 h; in short: as §1
[15] = system: K562; assay: Growth inhibition of human K562 cells after 48 hrs by sulforhodamine B assay; format: functional; details: K562, 48 h
In short: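 NCI-60 screen: cells in RPMI 1640 with 5% FBS and 2 mM glutamine, 5000–40,000 cells/well, preincubated 24 h. Five concentrations (10-fold dilutions; 100 to 0.001 µM) applied for 48 h at 37 °C. TCA fixation, SRB stain, absorbance at 515 nm. Time-zero plates included; GI50 where 100×(T−T0)/(C−T0)=50.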

| Structure (SMILES) | GI50 [1] [µM] | GI50 [2] [µM] | GI50 [3] [µM] | GI50 [4] [µM] | IC50 [5] [µM] | growth at 10 µM [6] [%] | IC50 [7] [µM] | GI50 [8] [µM] | Ratio IC50 [9] | GI50 [10] [µM] | Activity [11] | IC50 [12] [µM] | Activity [13] | GI50 [14] [µM] | GI50 [15] [µM] |
| --- | --- | --- | --- | --- | --- | --- | --- | --- | --- | --- | --- | --- | --- | --- | --- |
| CC(C)=CCC/C(C)=C/CC/C(C)=C/CC[C@]1(C)CCc2c3c(cc(C)c2O1)OCN(CCCCCO)C3 | 6.39 | 5.89 | 6.05 | 6.26 | 9 | 74.4 | 4.6 | 4.03 | 6.57 | 3.74 | – | – | – | – | – |
| CC(C)=CCC/C(C)=C/CC/C(C)=C/CC[C@]1(C)CCc2cc(O)c(C)c(C)c2O1 [GAMMA-TOCOTRIENOL] | – | – | – | – | 9.4 | 89.5 | 4.4 | – | 1.1 | – | inactive | > 40 | Non-toxic | – | – |
| CC(C)=CCC/C(C)=C/CC/C(C)=C/CC[C@]1(C)CCc2c3c(cc(C)c2O1)OCN(CCc1ccc(O)cc1)C3 | 5.84 | 5.59 | 1.59 | 6.41 | > 5 | 70.3 | 1.9 | 4.74 | 2.09 | 1.28 | – | 2.4 | – | 5.42 | – |
| COc1ccc(CCN2COc3c(C)c(C)c4c(c3C2)CC[C@@](C)(CC/C=C(\C)CC/C=C(\C)CCC=C(C)C)O4)cc1OC | – | – | – | – | > 50 | 88.5 | 0.7 | – | 0.39 | – | – | – | – | – | – |
| CC(C)=CCC/C(C)=C/CC/C(C)=C/CC[C@]1(C)CCc2c3c(c(C)c(C)c2O1)OCN(CCCCCCCCCCO)C3 | – | – | – | – | 15.7 | 78.9 | – | – | – | – | – | – | – | – | – |
| CC(C)=CCC/C(C)=C/CC/C(C)=C/CC[C@]1(C)CCc2c3c(cc(C)c2O1)OCN(CCCCCCCCO)C3 | 4.46 | 3.43 | – | 1.28 | 11.7 | -79.7 | 1.7 | 4.11 | 2.15 | 0.515 | – | 4.9 | – | 2.76 | 0.772 |
| CC(C)=CCC/C(C)=C/CC/C(C)=C/CC[C@]1(C)CCc2c3c(c(C)c(C)c2O1)OCN(CCCCCCO)C3 | 3.06 | 2.76 | – | 3.15 | > 10 | 47 | – | 2.46 | – | 2.73 | – | – | – | 2.88 | 2.96 |
| CC(C)=CCC/C(C)=C/CC/C(C)=C/CC[C@]1(C)CCc2c(CNCCc3ccc(O)cc3)c(O)c(C)c(C)c2O1 | – | – | – | – | – | 86.1 | – | – | – | – | – | – | – | – | – |
| CC(C)=CCC/C(C)=C/CC/C(C)=C/CC[C@]1(C)CCc2c3c(cc(C)c2O1)OCN(CCCCCCCCCCCCO)C3 | – | – | – | – | > 50 | 78.3 | – | – | – | – | – | – | – | – | – |
| CC(C)=CCC/C(C)=C/CC/C(C)=C/CC[C@]1(C)CCc2c3c(cc(C)c2O1)OCN(CCCO)C3 | 1.95 | 1.78 | 1.83 | 1.93 | > 10 | 60.4 | 6.5 | 1.29 | 3.61 | 1.66 | – | 6 | – | – | – |
| COc1ccc(CCN2COc3cc(C)c4c(c3C2)CC[C@@](C)(CC/C=C(\C)CC/C=C(\C)CCC=C(C)C)O4)cc1OC | 2.2 | 1.75 | 2 | 1.96 | – | 79.8 | – | 1.2 | – | 1.54 | – | – | – | – | – |
| CC(C)=CCC/C(C)=C/CC/C(C)=C/CC[C@]1(C)CCc2c3c(c(C)c(C)c2O1)OCN(CCCCCCCCCCCCO)C3 | – | – | – | – | > 50 | 96.2 | – | – | – | – | – | – | – | – | – |
| CC(C)=CCC/C(C)=C/CC/C(C)=C/CC[C@]1(C)CCc2c3c(cc(C)c2O1)OCN(CCCCCCO)C3 | 4.45 | 2.01 | – | 2.37 | > 5 | -72.8 | 2.5 | 3.14 | 1.92 | 0.579 | – | 1.5 | – | 2.5 | 0.81 |
| CC(C)=CCC/C(C)=C/CC/C(C)=C/CC[C@]1(C)CCc2c3c(cc(C)c2O1)OCN(CCCCO)C3 | – | – | – | 19.1 | > 5 | 34 | 4.2 | – | 2.34 | – | – | 2.2 | – | 14.5 | 7.42 |
| CC(C)=CCC/C(C)=C/CC/C(C)=C/CC[C@]1(C)CCc2c3c(c(C)c(C)c2O1)OCN(CCc1ccc(O)cc1)C3 | – | – | – | – | > 5 | 84.2 | 8.5 | – | 5.67 | – | – | 4.5 | – | – | – |
| CC(C)=CCC/C(C)=C/CC/C(C)=C/CC[C@]1(C)CCc2c3c(c(C)c(C)c2O1)OCN(CCCCCO)C3 | 6.39 | 5.89 | 6.05 | 6.26 | > 50 | 70 | 8.9 | 4.03 | 5.24 | 3.74 | – | – | – | – | – |
| CC(C)=CCC/C(C)=C/CC/C(C)=C/CC[C@]1(C)CCc2c3c(cc(C)c2O1)OCN(CCCCCCCCCCO)C3 | – | – | – | – | 12.4 | 77.9 | – | – | – | – | – | 7.2 | – | – | – |
| CC(C)=CCC/C(C)=C/CC/C(C)=C/CC[C@]1(C)CCc2c3c(cc(C)c2O1)OCN(C1CCN(Cc2ccccc2)CC1)C3 | 1.4 | 2.01 | 0.48 | 1.83 | – | 75.3 | – | 1.67 | – | 1.59 | – | – | – | – | – |
| CC(C)=CCC/C(C)=C/CC/C(C)=C/CC[C@]1(C)CCc2c3c(c(C)c(C)c2O1)OCN(CCCCO)C3 | > 10 | > 10 | – | > 10 | 13.8 | 70.1 | – | 9.35 | – | 1.78 | – | 10.7 | – | > 10 | 2.46 |
| COc1ccc(CCNCc2c(O)c(C)c(C)c3c2CC[C@@](C)(CC/C=C(\C)CC/C=C(\C)CCC=C(C)C)O3)cc1OC | – | – | – | – | – | 86.6 | – | – | – | – | Active | – | Non-toxic | – | – |
| CC(C)=CCC/C(C)=C/CC/C(C)=C/CC[C@]1(C)CCc2c3c(c(C)c(C)c2O1)OCN(CCCCCCCCO)C3 | 2.67 | 2.62 | – | 3.29 | > 20 | 31.3 | 2 | 2.38 | 1.43 | 2.59 | – | 4.7 | – | 2.9 | 3.5 |
